Source: ChEMBL document CHEMBL1143422, “In vitro selection and characterization of human immunodeficiency virus type 2 with decreased susceptibility to lopinavir” (Antimicrob Agents Chemother, 2007)
pEC50: −log10 of the molar value. The source made the active and inactive calls. The rule behind the calls is not given here.

How the values were obtained:
[1] = system: Human immunodeficiency virus 2; test: Ratio of EC50 for HIV2 ROD with protease V47A mutation to EC50 for wild type HIV2 ROD; assay type: functional
How it was run: (§1)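 Protease mutant clones of HIV-2ROD came from site-directed mutagenesis of pSL-3, with stocks made by 293T transfection. CEM174 cells were infected with 100 pg RT of virus for 2 h at 37°C, washed, and seeded at 2 × 10^5 cells/ml. PI was added as 1:4 serial dilutions, 1% DMSO final, and incubated 7 days. Supernatant RT was read, in triplicate. EC50 came from nonlinear regression, and fold-change is mutant EC50 divided by HIV-2ROD EC50.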

[2] = (§2) Ratio of EC50 for HIV2 MS to EC50 for HIV1 NL4-3 infected in human MT4 cells; assay type: functional
[3] = system: Human immunodeficiency virus 2; test: Ratio of EC50 for HIV2 ROD with protease G17N/V47A mutation to EC50 for wild type HIV2 ROD; assay type: functional; how it was run: as §1
[4] = system: Human immunodeficiency virus 2; test: Antiviral activity against HIV2 ROD with protease V47A mutation infected in human CEM cells assessed as inhibition of virus production after 7 days by Lenti-RT activity assay; assay type: functional, organism-based; settings: Human immunodeficiency virus 2, ROD, CCRF-CEM, 168 h; how it was run: as §1
[5] = system: Human immunodeficiency virus 2; test: Antiviral activity against wild type HIV2 ROD infected in human CEM cells assessed as inhibition of virus production after 7 days by Lenti-RT activity assay; assay type: functional, organism-based; settings: Human immunodeficiency virus 2, ROD, CCRF-CEM, 168 h
[6] = system: Human immunodeficiency virus 2; test: Antiviral activity against HIV2 ROD with protease G17N mutation infected in human CEM cells assessed as inhibition of virus production after 7 days by Lenti-RT activity assay; assay type: functional, organism-based; settings: Human immunodeficiency virus 2, ROD, CCRF-CEM, 168 h; how it was run: as §1
[7] = system: Human immunodeficiency virus 2; test: Antiviral activity against HIV2 CBL-23 infected in human PBMC assessed as inhibition of virus production after 5 days by Lenti-RT activity assay; assay type: functional, organism-based; settings: Human immunodeficiency virus 2, CBL-23, 120 h
How it was run: (§3)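 PBMCs were stimulated with PHA (5 μg/ml) for 3 days, then kept in 20% FBS medium with IL-2 (50 U/ml). Cells were infected 1 h with 50–100 pg RNA virus, washed twice, and given half-log PI dilutions (DMSO 1% final) in triplicate. After 5 days at 37°C, supernatant RT was read versus infected control. EC50 by nonlinear regression, mean of three experiments.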

[8] = (§4) Ratio of EC50 for HIV2 CDC310319 infected in human PBMC to EC50 for HIV1 NL4-3 infected in human MT4 cells; assay type: functional
[9] = (§5) Ratio of EC50 for HIV2 CBL-23 infected in human PBMC to EC50 for HIV1 NL4-3 infected in human MT4 cells; assay type: functional
[10] = system: Human immunodeficiency virus 1; test: Antiviral activity against HIV1 NL4-3 infected in human MT4 cells assessed as reduction in virus-induced cytopathic effect after 5 days by MTT assay; assay type: functional, organism-based; settings: Human immunodeficiency virus 1, NL4-3, MT4, 120 h
How it was run: (§6)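 MT4 cells were infected 1 h with 50–100 pg RNA virus, washed twice, and exposed in triplicate to half-log PI dilutions (DMSO 1% final) for 5 days at 37°C. Cell viability was read by MTT: 4 h, SDS/HCl lysis overnight, OD at 570/650 nm. Cytopathic-effect reduction was scaled between infected and uninfected controls. EC50 by nonlinear regression, mean of three experiments.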

[11] = system: Human immunodeficiency virus 2; test: Antiviral activity against HIV2 CDC310319 isolate infected in human PBMC assessed as inhibition of virus production after 5 days by Lenti-RT activity assay; assay type: functional, organism-based; settings: Human immunodeficiency virus 2, 120 h; how it was run: as §3
[12] = system: Human immunodeficiency virus 2; test: Antiviral activity against HIV2 ROD with protease G17N/V47A mutation infected in human CEM cells assessed as inhibition of virus production after 7 days by Lenti-RT activity assay; assay type: functional, organism-based; settings: Human immunodeficiency virus 2, ROD, CCRF-CEM, 168 h; how it was run: as §1
[13] = system: Human immunodeficiency virus 2; test: Ratio of EC50 for HIV2 ROD with protease G17N mutation to EC50 for wild type HIV2 ROD; assay type: functional; how it was run: as §1
[14] = system: Human immunodeficiency virus 2; test: Antiviral activity against HIV2 MS infected in human MT4 cells assessed as reduction in virus-induced cytopathic effect after 5 days by MTT assay; assay type: functional, organism-based; settings: Human immunodeficiency virus 2, MT4, 120 h; how it was run: as §6
[15] = system: Human immunodeficiency virus 1; test: Antiviral activity against HIV1 in presence of 50% human serum; assay type: functional, organism-based
[16] = system: Human immunodeficiency virus 1; test: Antiviral activity against HIV1 NL4-3 infected in human MT4 cells assessed as inhibition of virus production after 5 days by Lenti-RT activity assay; assay type: functional, organism-based
How it was run: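 HIV-1 NL4-3 in MT4 cells (RPMI 1640, 10% FBS) was adsorbed 1 h at 50–100 pg RNA and washed twice. PI in DMSO (1% final) was added in half-log dilutions, in triplicate. After 5 days at 37°C, supernatant RT was measured and expressed relative to infected untreated control. EC50 came from nonlinear regression, as the mean of three independent experiments.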

[17] = system: Human immunodeficiency virus 2; test: Antiviral activity against HIV2 MS infected in human MT4 cells […] after 1 passage; assay type: functional, organism-based; settings: Human immunodeficiency virus 2, MT4
[18] = system: Human immunodeficiency virus 1; test: Antiviral activity against HIV1 NL4-3 infected in human PBMC cells assessed as inhibition of virus production after 5 days by Lenti-RT activity assay; assay type: functional, organism-based; how it was run: as §3
[19] = system: Human immunodeficiency virus 2; test: Ratio of EC50 for HIV2 MS infected in human MT4 cells after 18 passages to EC50 for HIV2 MS infected in human MT4 cells; assay type: functional
[20] = system: Human immunodeficiency virus 2; test: Ratio of EC50 for HIV2 MS infected in human MT4 cells after 1 passage to EC50 for HIV2 MS infected in human MT4 cells; assay type: functional
[21] = system: Human immunodeficiency virus 2; test: Antiviral activity against HIV2 MS infected in human MT4 cells assessed as inhibition of virus production after 5 days by Lenti-RT activity assay; assay type: functional, organism-based; settings: Human immunodeficiency virus 2, MT4, 120 h
How it was run: (§7)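 Infection used 50 to 100 pg RNA for 1 h, followed by two washes. MT4 cells or PHA-stimulated, IL-2-maintained PBMCs were then exposed to half-log PI dilutions in triplicate, with 1% DMSO final. Incubation was 5 days at 37°C. Day-5 supernatant RT was read by Lenti-RT assay. EC50 came from nonlinear regression, as the mean of three independent experiments.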

[22] = system: Human immunodeficiency virus 2; test: Antiviral activity against HIV2 MS infected in human MT4 cells […] after 18 passages; assay type: functional, organism-based; settings: Human immunodeficiency virus 2, MT4
[23] = system: Human immunodeficiency virus 2; test: Antiviral activity against HIV2 MS infected in human PBMC cells assessed as inhibition of virus production after 5 days by Lenti-RT activity assay; assay type: functional, organism-based; settings: Human immunodeficiency virus 2, PBMC, 120 h; how it was run: as §7
[24] = system: MT4; test: as §2; assay type: functional
[25] = system: PBMC; test: as §4; assay type: functional
[26] = system: PBMC; test: as §5; assay type: functional

Compound	Ratio EC50 [1]	Ratio EC50 [2]	Ratio EC50 [3]	pEC50 [4]	pEC50 [5]	pEC50 [6]	pEC50 [7]	Ratio EC50 [8]	Ratio EC50 [9]	pEC50 [10]	pEC50 [11]	pEC50 [12]	Ratio EC50 [13]	pEC50 [14]	further results
CC(C)(C)NC(=O)[C@@H]1C[C@@H]2CCCC[C@@H]2CN1C[C@@H](O)[C@H](Cc1ccccc1)NC(=O)[C@H](CC(N)=O)NC(=O)c1ccc2ccccc2n1 [SAQUINAVIR]	0.1	0.4	0.1	9.70	8.44	8.66	8.10	5.7	0.7	7.92	7.17	9.70	0.6	8.30	
COC(=O)N[C@H](C(=O)N[C@@H](Cc1ccccc1)[C@@H](O)CN(Cc1ccc(-c2ccccn2)cc1)NC(=O)[C@@H](NC(=O)OC)C(C)(C)C)C(C)(C)C [ATAZANAVIR]	0.1	4	0.1	8.30	7.47	7.70	7.41	22	7.8	8.30	6.96	8.52	0.6	7.70	
CC(C)c1nc(CN(C)C(=O)N[C@H](C(=O)N[C@@H](Cc2ccccc2)C[C@H](O)[C@H](Cc2ccccc2)NC(=O)OCc2cncs2)C(C)C)cs1 [RITONAVIR]	0.3	7.6	0.2	6.94	6.38	6.51	6.29	14.5	11.2	7.34	6.18	7.08	0.7	6.46	pEC50 [15]: 7.00
Cc1cccc(C)c1OCC(=O)N[C@@H](Cc1ccccc1)[C@@H](O)C[C@H](Cc1ccccc1)NC(=O)[C@H](C(C)C)N1CCCNC1=O [LOPINAVIR]	9.7	0.8	7.4	6.47	7.46	7.55	7.92	10	0.7	7.74	6.74	6.59	0.8	7.82	Activity [16]: Active; pEC50 [17]: 7.82; Activity [18]: Active; Ratio EC50 [19]: 34; Ratio EC50 [20]: 1; pEC50 [21]: 8.22; pEC50 [22]: 6.29; pEC50 [23]: 7.82
CC(C)(C)NC(=O)[C@@H]1CN(Cc2cccnc2)CCN1C[C@@H](O)C[C@@H](Cc1ccccc1)C(=O)N[C@H]1c2ccccc2C[C@H]1O.O [INDINAVIR]	0.5	0.5	0.5	7.47	7.19	7.28	7.48	2.6	0.8	7.42	6.97	7.62	0.8	7.66	
Cc1c(O)cccc1C(=O)N[C@@H](CSc1ccccc1)[C@H](O)CN1C[C@H]2CCCC[C@H]2C[C@H]1C(=O)NC(C)(C)C [NELFINAVIR]	0.6	2.7	0.4	6.75	6.55	6.70	7.08	21.6	4.6	7.74	6.41	7.00	0.7	7.32	
CC(C)CN(C[C@@H](O)[C@H](Cc1ccccc1)NC(=O)O[C@H]1CO[C@H]2OCC[C@H]21)S(=O)(=O)c1ccc(N)cc1 [DARUNAVIR]	1.1		0.9	8.00	8.05	8.22	7.08	12.9	6.9	7.92	6.81	8.10	0.7		
CC(C)CN(C[C@@H](O)[C@H](Cc1ccccc1)NC(=O)O[C@H]1CCOC1)S(=O)(=O)c1ccc(N)cc1 [AMPRENAVIR]	0.7		0.5	6.20	6.07	6.23	6.03			7.14	6.17	6.39	0.7	6.05	Ratio EC50 [24]: 12.5; Ratio EC50 [25]: 9.2; Ratio EC50 [26]: 13
